A value given as a limit tells only on which side of the number the result lay.

What is called IC50 is the concentration at which inhibition is half-maximal.

The test system of series [1] is Neutrophil. Put plainly: Anti-inflammatory activity in human neutrophils assessed as inhibition of fMLF/CB-induced elastase release by measuring degranulation of azurophilic granules using MeOSuc-Ala-Ala-ProVal-p-nitroanilide as substrate preincubated for 5 mins followed by CB/fMLF stimulation. The class given is functional, cell-based. A digest of the protocol:
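Neutrophils from human blood (dextran sedimentation, Ficoll-Hypaque, hypotonic lysis of red cells; >98% viable by trypan blue) held in Ca2+-free HBSS pH 7.4 at 4 °C. Cells at 3 × 10^5/mL with 100 μM substrate, 2 min at 37 °C, compound 5 min, then fMLF 100 nM/CB 0.5 μg/mL. A405 followed continuously. Expressed as % of drug-free fMLF/CB control; three repeats.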

The subject of series [2] is Neutrophil. Put plainly: Anti-inflammatory activity in human neutrophils assessed as inhibition of fMLF/CB-induced superoxide anion generation preincubated for 5 mins followed by CB stimulation for 3 mins and subsequent fMLF stimulation for 10 mins by spectrophotometric method. The class given is functional, cell-based. An outline of the steps:
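Same neutrophil preparation. Cells at 3 × 10^5/mL with 0.5 mg/mL ferricytochrome c and 1 mM Ca2+, 2 min at 37 °C, then compound or DMSO 5 min, CB 1 μg/mL 3 min, fMLF 100 nM 10 min. SOD-inhibitable cytochrome c reduction read continuously at 550 nm with stirring. Means ± SEM, n = 3−5.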

Series [3] relates to Neutrophil. The series is described as follows: Proinflammatory activity in human neutrophils assessed as superoxide anion generation at 10 uM preincubated for 5 mins followed by CB addition measured after 3 mins by spectrophotometric method relative to control. The format is ADME, cell-based. The conditions noted are these: 0.05 h. An outline of the steps:
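Cytochrome c reduction at 550 nm as above (0.5 mg/mL ferricytochrome c, 1 mM Ca2+, 37 °C, 3 × 10^5 neutrophils/mL). Compound 10 μM given without fMLF/CB stimulation, or with CB only. Expressed relative to the fMLF/CB response taken as 100%. Means ± SEM, n = 3−5.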

Series [4] has as its system A549. The series is described as follows: Cytotoxicity against human A549 cells assessed as reduction in cell viability after 72 hrs by MTT assay. To be noted: A549, 72 h. The format is functional, cell-based.
In series [5] the test system is HepG2. The series is described as follows: Cytotoxicity against human HepG2 cells assessed as reduction in cell viability after 72 hrs by MTT assay. The conditions noted are these: HepG2, 72 h. The format is functional, cell-based. On the technique in general: Formazan colour is commonly taken as a measure of viable cells.
The subject of series [6] is Neutrophil. The series is described as follows: Proinflammatory activity in human neutrophils assessed as superoxide anion generation at 10 uM incubated for 5 mins by spectrophotometric method relative to control. The class given is ADME, cell-based. A digest of the protocol:
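Neutrophils at 3 × 10^5/mL in Ca2+-free HBSS pH 7.4, supplemented with 0.5 mg/mL ferricytochrome c and 1 mM Ca2+. Equilibrated 2 min at 37 °C, then exposed to compound at 10 μM for 5 min without fMLF/CB. SOD-inhibitable cytochrome c reduction followed continuously at 550 nm with stirring; expressed versus fMLF/CB-activated response as 100%. Means ± SEM, n = 3−5.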

Series [7] has as its system Neutrophil. Put plainly: Proinflammatory activity in human neutrophils assessed as elastase release by measuring degranulation of azurophilic granules using MeOSuc-Ala-Ala-ProVal-p-nitroanilide as substrate incubated for 5 mins relative to control. The class given is cell-based. A digest of the protocol: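 Neutrophils isolated from human blood by dextran sedimentation, Ficoll-Hypaque centrifugation and hypotonic erythrocyte lysis, >98% viable by trypan blue, held in Ca2+-free HBSS pH 7.4 at 4 °C. Cells at 3 × 10^5/mL with 100 μM substrate, equilibrated 2 min at 37 °C, then compound at 10 μM for 5 min without fMLF/CB. A405 monitored continuously; expressed versus fMLF/CB-stimulated release taken as 100%.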

Turning to `O=c1cc(N2CCOCC2)oc2c(-c3ccccc3)cccc12` [LY-294002], the IC50 in series [1] worked out at 3.3 µM; in series [2], 1.8 µM.
In the case of `CCCCCCCC/C=C\CCCCCCCC(=O)OCC(CO)OC(=O)CCCCCCCCCCCCCCC` (stereo unspecified), the IC50 in series [1], in series [4] and in series [5] was above 10 µM in each case. The Activity in series [3] is recorded as 74.5%.
Take `CCCCCCCCCC(=O)O[C@@]12C[C@@H](C)[C@@]3(O)[C@@H](C=C(CO)C[C@]4(O)C(=O)C(C)=C[C@@H]34)[C@@H]1C2(C)C`: the IC50 in series [1] is 0.8 µM; in series [4] it was above 10 µM; in series [5], above 10 µM. In series [6], the Activity amounted to 95.3%.
With `CCCCCCCC/C=C\CCCCCCCC(=O)OCC(O)COC(=O)CCCCCCC/C=C\CCCCCCCC`, the IC50 in series [1], in series [2], in series [4] and in series [5] was above 10 µM each time.
Take `CCCCCCCC/C=C\CCCCCCCC(=O)OCC1=C[C@H]2[C@@H]3C(C)(C)[C@]3(OC(C)=O)C[C@@H](C)[C@]2(O)[C@@H]2C=C(C)C(=O)[C@@]2(O)C1`: the IC50 in series [1], in series [4] and in series [5] was above 10 µM each time. In addition, the Activity in series [6] is recorded as 18.1%.
On to `CCCCCCCCCCCCCC(=O)O[C@@H]1[C@@H](C)[C@@]2(O)[C@@H](C=C(CO)C[C@]3(O)C(=O)C(C)=C[C@@H]23)[C@@H]2C(C)(C)[C@]12OC(C)=O` [PHORBOL MYRISTATE ACETATE], for which the results for the Activity in series [7] and in series [6] were 44.2% and 102.7%, respectively.
For `CC(=O)O[C@@]12[C@H](OC(=O)/C=C/C=C/C=O)[C@@H](C)[C@@]3(O)[C@@H](C=C(CO)C[C@]4(O)C(=O)C(C)=C[C@@H]34)[C@@H]1C2(C)C`, the IC50 in series [1] is 2.7 µM; in series [4], above 10 µM; in series [5], above 10 µM. Besides, the Activity in series [6] came to 106.1%.
As to `CCCCCCC[C@H](O)[C@@H](O)/C=C/C=C/C(=O)O[C@@H]1[C@@H](C)[C@@]2(O)[C@@H](C=C(CO)C[C@]3(O)C(=O)C(C)=C[C@@H]23)[C@@H]2C(C)(C)[C@]12OC(C)=O`, the figures for the Activity in series [7] and in series [6] were 9.2% and 107.1%, respectively. The IC50 in series [4] and in series [5] was above 10 µM in each case.
In the case of `CCCCCCCC(=O)O[C@@]12C[C@@H](C)[C@@]3(O)[C@@H](C=C(CO)C[C@]4(O)C(=O)C(C)=C[C@@H]34)[C@@H]1C2(C)C`, the results for the IC50 in series [1], in series [4] and in series [5] were 2.1 µM, above 10 µM and above 10 µM, respectively. The Activity in series [6] is 109.6%.
In the case of `CCCCCCC[C@@H](O)[C@@H](O)/C=C/C=C/C(=O)O[C@@H]1[C@@H](C)[C@@]2(O)[C@@H](C=C(CO)C[C@]3(O)C(=O)C(C)=C[C@@H]23)[C@@H]2C(C)(C)[C@]12OC(C)=O`, the results for the Activity in series [7] and in series [6] were 10.5% and 106%, respectively. In addition, the IC50 in series [4] and in series [5] was above 10 µM in each case.

The record behind these values is ChEMBL document CHEMBL4118039, “Inflammation Modulatory Phorbol Esters from the Seeds of Aquilaria malaccensis” (J Nat Prod, 2017).
